Experimental data: ChEMBL document CHEMBL1125736, “N-[(omega-amino-1-hydroxyalkyl)phenyl]methanesulfonamide derivatives with class III antiarrhythmic activity” (1991)

Legend:
[1] = test system: Canis familiaris; test: Compound was tested in vivo in dogs at a dose of 0.1 mg/kg through intravenous route and number of dogs in which ventricular fibrillation was induced was recorded.(Base line value-1)
[2] = test system: Canis familiaris; test: Conduction time for ventricular refractory period of the first premature stimulus was tested in dogs at a dose of 1.0 mg/kg through intravenous administration. (baseline value- 137+/-4); assay type: functional, Canis lupus familiaris, Cardiac ventricle
[3] = test system: Canis familiaris; test: Compound was tested in vivo in dogs at a dose of 1.0 mg/kg through intravenous route and number of dogs in which nonsustained ventricular arrhythmias were induced was recorded.(Base line value-2)
[4] = test system: Canis familiaris; test: Compound was tested in vivo in dogs at a dose of 1.0 mg/kg through intravenous route and number of dogs in which sustained ventricular arrhythmias were induced was recorded.(Base line value-1)
[5] = test system: Canis familiaris; test: Conduction time for ventricular refractory period of the second premature stimulus was tested in dogs at a dose of 1.0 mg/kg through intravenous administration. (baseline value- 123+/-4); assay type: functional, Canis lupus familiaris, Cardiac ventricle
[6] = test system: Canis familiaris; test: Compound was tested in vivo in dogs at a dose of 0.3 mg/kg through intravenous route and number of dogs in which ventricular fibrillation was induced was recorded.(Base line value-1)
[7] = test system: Canis familiaris; test: Conduction time from Q wave to T wave of lead II electrocardiogram corrected for heart rate was tested in dogs at a dose of 0.1 mg/kg through intravenous administration. (baseline value- 352+/-7); assay type: functional, Canis lupus familiaris
[8] = test system: Canis familiaris; test: Conduction time from the atrium to His bundle was tested in dogs at a dose of 0.1 mg/kg through intravenous administration. (baseline value- 73+/-3 ); assay type: functional, Canis lupus familiaris
[9] = test system: Canis familiaris; test: Conduction time from the His bundle to the onset of ventricular depolarizations was tested in dogs at a dose of 3.0 mg/kg through intravenous administration. (baseline value- 17+/-1 ); assay type: functional, Canis lupus familiaris, Cardiac ventricle
[10] = test system: Canis familiaris; test: Compound was tested in vivo in dogs at a dose of 3.0 mg/kg through intravenous route and number of dogs in which nonsustained ventricular arrhythmias were induced was recorded.(Base line value-2)
[11] = test system: Canis familiaris; test: Compound was tested in vivo in dogs at a dose of 0.3 mg/kg through intravenous route and number of dogs in which nonsustained ventricular arrhythmias were induced was recorded.(Base line value-2)
[12] = test system: Canis familiaris; test: Compound was tested in vivo in dogs at a dose of 3.0 mg/kg through intravenous route and number of dogs in which sustained ventricular arrhythmias were induced was recorded.(Base line value-1)
[13] = test system: Canis familiaris; test: Conduction time from the atrium to His bundle was tested in dogs at a dose of 1.0 mg/kg through intravenous administration. (baseline value- 73+/-3 ); assay type: functional, Canis lupus familiaris
[14] = test system: Canis familiaris; test: Conduction time for ventricular refractory period of the second premature stimulus was tested in dogs at a dose of 0.3 mg/kg through intravenous administration. (baseline value- 123+/-4); assay type: functional, Canis lupus familiaris, Cardiac ventricle
[15] = test system: Canis familiaris; test: Conduction time from Q wave to T wave of lead II electrocardiogram corrected for heart rate was tested in dogs at a dose of 1.0 mg/kg through intravenous administration. (baseline value- 352+/-7); assay type: functional, Canis lupus familiaris
[16] = test system: Canis familiaris; test: Compound was tested in vivo in dogs at a dose of 0.1 mg/kg through intravenous route and number of dogs in which nonsustained ventricular arrhythmias were induced was recorded.(Base line value-2)
[17] = test system: Canis familiaris; test: Compound was tested in vivo in dogs at a dose of 3.0 mg/kg through intravenous route and number of dogs in which ventricular fibrillation was induced was recorded.(Base line value-1)
[18] = test system: Canis familiaris; test: Conduction time from the His bundle to the onset of ventricular depolarizations was tested in dogs at a dose of 0.3 mg/kg through intravenous administration. (baseline value- 17+/-1 ); assay type: functional, Canis lupus familiaris, Cardiac ventricle
[19] = test system: Canis familiaris; test: Conduction time for ventricular refractory period of the first premature stimulus was tested in dogs at a dose of 0.1 mg/kg through intravenous administration. (baseline value- 137+/-4); assay type: functional, Canis lupus familiaris, Cardiac ventricle
[20] = species: Oryctolagus cuniculus; test: Tested for rate automaticity measured in beats per minute from unpaced right atria of rabbit heart.; assay type: functional
Summary of the method: (§1)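 Isolated rabbit heart tissues, all from one heart, each its own baseline; 2 h equilibration, perfusate changed every 15 min, basal stimulation 2 Hz between measurements. Exposed to 10^-7, 10^-6 and 10^-5 M drug, 15 min each; values reported at 10^-5 M as percent change from baseline. Drug solutions prepared daily in glass-distilled water. Force and rate recorded on polygraph.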

[21] = test system: Canis familiaris; test: Compound was tested in vivo in dogs at a dose of 0.1 mg/kg through intravenous route and number of dogs in which ventricular arrhythmias were not indicible was recorded.(Base line value-2)
[22] = test system: Canis familiaris; test: Conduction time from the His bundle to the onset of ventricular depolarizations was tested in dogs at a dose of 1.0 mg/kg through intravenous administration. (baseline value- 17+/-1 ); assay type: functional, Canis lupus familiaris, Cardiac ventricle
[23] = test system: Canis familiaris; test: Conduction time for ventricular refractory period of the first premature stimulus was tested in dogs at a dose of 3.0 mg/kg through intravenous administration. (baseline value- 137+/-4); assay type: functional, Canis lupus familiaris, Cardiac ventricle
[24] = test system: Canis familiaris; test: Conduction time from the atrium to His bundle was tested in dogs at a dose of 0.3 mg/kg through intravenous administration. (baseline value- 73+/-3 ); assay type: functional, Canis lupus familiaris
[25] = test system: Canis familiaris; test: Conduction time for ventricular refractory period of the second premature stimulus was tested in dogs at a dose of 0.1 mg/kg through intravenous administration. (baseline value- 123+/-4); assay type: functional, Canis lupus familiaris, Cardiac ventricle
[26] = species: Oryctolagus cuniculus; test: Tested for force of contraction measured in mg at a pacing rate of 2 Hz in vitro with rabbit heart tissue preparations.; assay type: functional
Summary of the method: as §1

[27] = species: Oryctolagus cuniculus; test: Tested for effective refractory period measured at a pacing rate of 3 Hz in vitro with rabbit heart tissue preparations.; assay type: functional; parameters: unit: %
Summary of the method: as §1

[28] = test system: Canis familiaris; test: Compound was tested in vivo in dogs at a dose of 0.1 mg/kg through intravenous route and number of dogs in which sustained ventricular arrhythmias were induced was recorded.(Base line value-1)
[29] = test system: Canis familiaris; test: Conduction time from Q wave to T wave of lead II electrocardiogram corrected for heart rate was tested in dogs at a dose of 3.0 mg/kg through intravenous administration. (baseline value- 352+/-7); assay type: functional, Canis lupus familiaris
[30] = test system: Canis familiaris; test: Compound was tested in vivo in dogs at a dose of 0.3 mg/kg through intravenous route and number of dogs in which sustained ventricular arrhythmias were induced was recorded.(Base line value-1)
[31] = test system: Canis familiaris; test: Compound was tested in vivo in dogs at a dose of 3.0 mg/kg through intravenous route and number of dogs in which ventricular arrhythmias were not indicible was recorded.(Base line value-2)
[32] = test system: Canis familiaris; test: Conduction time from Q wave to T wave of lead II electrocardiogram corrected for heart rate was tested in dogs at a dose of 0.3 mg/kg through intravenous administration. (baseline value- 352+/-7); assay type: functional, Canis lupus familiaris
[33] = test system: Canis familiaris; test: Conduction time for ventricular refractory period of the second premature stimulus was tested in dogs at a dose of 3.0 mg/kg through intravenous administration. (baseline value- 123+/-4); assay type: functional, Canis lupus familiaris, Cardiac ventricle
[34] = test system: Canis familiaris; test: Conduction time for ventricular refractory period of the first premature stimulus was tested in dogs at a dose of 0.3 mg/kg through intravenous administration. (baseline value- 137+/-4); assay type: functional, Canis lupus familiaris, Cardiac ventricle
[35] = species: Oryctolagus cuniculus; test: Tested for effective refractory period measured at a pacing rate of 1 Hz in vitro with rabbit heart tissue preparations.; assay type: functional
Summary of the method: as §1

[36] = test system: Canis familiaris; test: Compound was tested in vivo in dogs at a dose of 0.3 mg/kg through intravenous route and number of dogs in which ventricular arrhythmias were not indicible was recorded.(Base line value-2)
[37] = species: Oryctolagus cuniculus; test: Tested for conduction time measured at a pacing rate of 1 Hz in vitro with rabbit heart tissue preparations.; assay type: functional
Summary of the method: as §1

[38] = test system: Canis familiaris; test: Conduction time from the atrium to His bundle was tested in dogs at a dose of 3.0 mg/kg through intravenous administration. (baseline value 73+/-3 ); assay type: functional, Canis lupus familiaris
[39] = test system: Canis familiaris; test: Compound was tested in vivo in dogs at a dose of 1.0 mg/kg through intravenous route and number of dogs in which ventricular arrhythmias were not indicible was recorded.(Base line value-2)
[40] = species: Oryctolagus cuniculus; test: Tested for conduction time measured at a pacing rate of 3 Hz in vitro with rabbit heart tissue preparations.; assay type: functional
Summary of the method: as §1

[41] = test system: Canis familiaris; test: Compound was tested in vivo in dogs at a dose of 1.0 mg/kg through intravenous route and number of dogs in which ventricular fibrillation was induced was recorded.(Base line value-1)
[42] = test system: Canis familiaris; test: Conduction time from the His bundle to the onset of ventricular depolarizations was tested in dogs at a dose of 0.1 mg/kg through intravenous administration. (baseline value- 17+/-1 ); assay type: functional, Canis lupus familiaris, Cardiac ventricle

**Q.** For CCCCN(CCCC)CCCC(O)c1ccc(NS(C)(=O)=O)cc1 (configuration not stated), which number of animals [1] is on record?
**A.** 0 animals

**Q.** And the Time [2]?
**A.** 145 ms

**Q.** And the number of animals [3]?
**A.** 3 animals

**Q.** And the number of animals [4]?
**A.** 0 animals

**Q.** What about the Time [5] of the same compound?
**A.** 120 ms

**Q.** And the number of animals [6]?
**A.** 0 animals

**Q.** What about the Time [7] of the same compound?
**A.** 370 ms

**Q.** And the Time [8]?
**A.** 71 ms

**Q.** And the Time [9]?
**A.** 13 ms

**Q.** And the number of animals [10]?
**A.** 1 animals

**Q.** What about the number of animals [11] of the same compound?
**A.** 4 animals

**Q.** What about the number of animals [12] of the same compound?
**A.** 2 animals

**Q.** And the Time [13]?
**A.** 64 ms

**Q.** What about the Time [14] of the same compound?
**A.** 127 ms

**Q.** What about the Time [15] of the same compound?
**A.** 361 ms

**Q.** What about the number of animals [16] of the same compound?
**A.** 2 animals

**Q.** And the number of animals [17]?
**A.** 0 animals

**Q.** And the Time [18]?
**A.** 15 ms

**Q.** What about the Time [19] of the same compound?
**A.** 145 ms

**Q.** What about the Rate [20] of the same compound?
**A.** -20.3

**Q.** What about the number of animals [21] of the same compound?
**A.** 1 animals

**Q.** And the Time [22]?
**A.** 15 ms

**Q.** What about the Time [23] of the same compound?
**A.** 145 ms

**Q.** What about the Time [24] of the same compound?
**A.** 66 ms

**Q.** And the Time [25]?
**A.** 128 ms

**Q.** What about the FOC [26] of the same compound?
**A.** 0

**Q.** What about the ERP3 [27] of the same compound?
**A.** 10.4

**Q.** And the number of animals [28]?
**A.** 1 animals

**Q.** What about the Time [29] of the same compound?
**A.** 367 ms

**Q.** And the number of animals [30]?
**A.** 0 animals

**Q.** What about the number of animals [31] of the same compound?
**A.** 0 animals

**Q.** And the Time [32]?
**A.** 358 ms

**Q.** And the Time [33]?
**A.** 115 ms

**Q.** And the Time [34]?
**A.** 147 ms

**Q.** What about the ERP1 [35] of the same compound?
**A.** 9.5

**Q.** What about the number of animals [36] of the same compound?
**A.** 2 animals

**Q.** What about the CT1 [37] of the same compound?
**A.** -8.5

**Q.** What about the Time [38] of the same compound?
**A.** 64 ms

**Q.** What about the number of animals [39] of the same compound?
**A.** 2 animals

**Q.** And the CT3 [40]?
**A.** 5.2

**Q.** And the number of animals [41]?
**A.** 1 animals

**Q.** What about the Time [42] of the same compound?
**A.** 13 ms
